Measurements: article PMC5697680 (Clinical Pharmacology in Drug Development, 2017)

How the values were obtained:
Tolerability assessment = type: in vivo, healthy adults
Method in brief: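 Healthy adults (18-65 years) got five single oral 20 mg doses of test compound (granule suspension or dispersible tablet in low- or high-mineral water, immediate or after 30-minute hold). Dosing followed a Latin square, fasted in the morning, with at least 7 days' washout. AEs and SAEs were recorded from first dose to follow-up at least 7 days post-dose, along with labs, vital signs, ECG and physical exams. Results were summarized as subject numbers and percentages.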

[1] = cited from earlier work
[2] = test system: OCT2/MATE renal transporter; settings: results in increased exposure to OCT2 substrates such as metformin; cited from earlier work

For C[C@@H]1CCO[C@H]2Cn3cc(C(=O)NCc4ccc(F)cc4F)c(=O)c(O)c3C(=O)N12 [DTG, Dolutegravir], which “AEs reported, number of subjects” value (Tolerability assessment; 15 participants, all five single 20 mg treatments) is on record?
Its value is 9 subjects.

What about the “SAEs, AEs leading to withdrawal, or deaths” value (Tolerability assessment; 15 participants, all treatments) of the same molecule?
The value was “No SAEs”.

What about the “drug‐related AEs (nausea, mild), number of subjects” value (Tolerability assessment; two reports of nausea in one subject, resolved on the same day) of the same molecule?
Its value is 1 n.

What about the “reduction of DTG exposure by magnesium‐ and aluminum‐containing antacid” value ([1]; concomitant administration) of the same molecule?
Its value is 70%.

What about the “reduction of DTG plasma exposure by calcium supplement” value ([1]; fasting conditions) of the same molecule?
Its value is 39%.

And the “reduction of DTG plasma exposure by iron supplement” value ([1]; fasting conditions)?
Its value is 54%.

And the “effect on OCT2/MATE renal transporter” value [2]?
Its value is “inhibition”.
